# Bioassay records deposited in PubChem BioAssay by several laboratories.
# The list is not random: actives were taken first. Their share in the collection is about 1.3%.
# DAGLB inh: DAGLB lipase inhibitors, primary screen, biochemical, fluorescence, HTS; 340,000 tested, 0.059% active; Diacylglycerol lipase-beta (Homo sapiens), Q8NCG7; inhibition, % at 5.17 µM; HEK293T DAGLB membrane lysate, EnzChek fluorogenic substrate; in the data active means inhibition above about 34%;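 further: 0% = enzyme with vehicle and 100% = wells lacking enzyme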
# TMEM16A inh: TMEM16A chloride channel inhibitors, primary screen, cell-based, HTS. Anoctamin-1 (Mus musculus), Q8BHY3. HEK293 TMEM16A/YFP iodide influx fluorescence, ionomycin. normalized B-score (activity score, 25-100; higher = stronger inhibition) at 10 µM. 310,000 tested, 1.2% active. AID 588511, 2011;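 active means ratio plate-corrected score three or more library SD toward inhibition, starting fluorescence score within five deviations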;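 further: score derived from kinetic fluorescence span divided by baseline fluorescence per well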
# Target sequence (Q8BHY3 whole entry, looked up): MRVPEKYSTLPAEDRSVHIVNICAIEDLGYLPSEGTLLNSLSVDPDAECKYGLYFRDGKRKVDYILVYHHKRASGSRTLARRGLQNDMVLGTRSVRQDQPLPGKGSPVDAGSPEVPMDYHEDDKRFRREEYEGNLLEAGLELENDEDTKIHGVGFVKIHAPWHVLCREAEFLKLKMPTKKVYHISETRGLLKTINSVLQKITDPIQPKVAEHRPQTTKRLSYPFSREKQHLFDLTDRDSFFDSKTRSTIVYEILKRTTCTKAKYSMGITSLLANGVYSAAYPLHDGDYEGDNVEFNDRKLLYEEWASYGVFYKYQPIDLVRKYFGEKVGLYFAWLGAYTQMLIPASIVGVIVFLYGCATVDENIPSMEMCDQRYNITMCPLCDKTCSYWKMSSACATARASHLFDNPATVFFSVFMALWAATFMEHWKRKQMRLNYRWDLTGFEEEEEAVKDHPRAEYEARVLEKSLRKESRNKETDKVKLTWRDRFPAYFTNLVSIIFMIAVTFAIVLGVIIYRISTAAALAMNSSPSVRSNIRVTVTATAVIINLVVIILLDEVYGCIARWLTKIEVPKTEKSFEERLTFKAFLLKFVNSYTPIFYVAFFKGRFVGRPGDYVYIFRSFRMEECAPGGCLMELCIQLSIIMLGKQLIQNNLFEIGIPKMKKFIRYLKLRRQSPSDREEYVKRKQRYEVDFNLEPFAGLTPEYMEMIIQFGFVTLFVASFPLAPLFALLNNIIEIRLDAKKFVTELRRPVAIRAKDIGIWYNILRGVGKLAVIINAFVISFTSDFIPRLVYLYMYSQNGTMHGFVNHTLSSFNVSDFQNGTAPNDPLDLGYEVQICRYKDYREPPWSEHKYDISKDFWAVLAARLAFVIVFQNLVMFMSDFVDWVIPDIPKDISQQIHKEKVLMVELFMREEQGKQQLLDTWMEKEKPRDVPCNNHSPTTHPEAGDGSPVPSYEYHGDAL
# ANO1 activ: TMEM16A chloride channel activators or potentiators, primary screen, cell-based, HTS; Anoctamin-1 (Mus musculus), Q8BHY3; HEK293 TMEM16A/YFP-H148Q/I152L, iodide quench fluorescence; stronger effect = lower value; B-score at 10 µM; 340,000 tested, 0.3% active; AID 623877, 2012;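 active means fluorescence-ratio B-score plate-corrected deviation score at least 3 library SD below zero, with starting fluorescence score within 5 deviations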;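 further: channel opened by trigger with iodide after compound preincubation; score built on the fluorescence ratio of max minus min over baseline; more negative score means more quench and so TMEM16A activation or potentiation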
# MT1-MMP act inh: blockers of MT1-MMP proenzyme processing, primary screen, HT1080 RFP-PRO-GFP cells, GFP/RFP fluorescence; Matrix metalloproteinase-14 (Homo sapiens), P50281; GFP/RFP ratio fluorescence, overnight; percent of plate control window, DMSO zero; GFP/RFP ratio change, % at 20 µM; 360,000 tested, 0.061% active;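 active means GFP/RFP ratio change of at least 30% with cell ATP level not reduced by more than half and red fluorescence within 50% of control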
#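 system = RFP-PRO-GFP reporter HT1080 cells | dosing = 20 µM single dose, 1% DMSO | timing = overnight cell settling, then overnight compound exposure, 37 °C, 5% CO2 | read-out basis = GFP/RFP fluorescence ratio | controls = DMSO and RFP-L50D-GFP cell wells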
# TMEM16A reconf: TMEM16A chloride channel inhibitors, confirmation, cell-based, re-confirmation; shares compounds with TMEM16A inh; HEK293 TMEM16A/YFP-H148Q, iodide quench fluorescence; ionomycin added to raise cell calcium; inhibition, % at 10 µM; 2,300 tested, 39% active; AID 652189, 2013;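 active means mean duplicate percent inhibition, scaled so buffer wells are 0 and the reference blocker 100, over three buffer SD above buffer mean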
# HEK293 Ca mobil: calcium mobilization in TMEM16A/YFP HEK293 cells, confirmation, counter-screen for TMEM16A inhibitor project. AID 652231, 2013. calcium response (% of ionomycin), % at 10 µM. 2,300 tested, 2% active. shares compounds with TMEM16A inh. Fluo4 calcium mobilization;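 active means duplicate-averaged calcium signal over 20% of the ionomycin maximum, relative to buffer baseline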;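 further: each well's signal is peak minus trough fluorescence divided by its pre-addition baseline; 0% = buffer wells and 100% = ionomycin wells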
# Parental YFP cnt: iodide YFP quench changes in parental YFP-HEK293, counter-screen for TMEM16A inhibitor project, cell-based; shares compounds with TMEM16A inh; ionomycin; YFP ratio F(max-min)/F0 at 10 µM; 2,300 tested, under 10 active; AID 652233, 2013;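 active means yellow fluorescent protein signal ratio exceeding the buffer control mean by over 5 SD of those controls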;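 further: ratio is mean of duplicate wells from kinetic YFP trace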
# ClC-1 inh: ClC-1 chloride channel inhibition, selectivity assay for TMEM16A inhibitor project, cell-based, voltage-dependent ClC-1; ratio percent, % at 10 µM; AID 652236, 2013; CHO ClC-1-YFP, iodide influx fluorescence quench; iodide control reads 0, buffer control 100; 2,300 tested, under 10 active; shares compounds with TMEM16A inh;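 active means duplicate-mean ratio percent above the mean of iodide-only control wells, which defines zero, plus 5 of their SD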;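 further: higher percent means stronger block of ClC-1 iodide influx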
# Active calls of the source: *; i = inactive; / = no result shown.
SMILES,DAGLB inh,TMEM16A inh,ANO1 activ,MT1-MMP act inh,TMEM16A reconf,HEK293 Ca mobil,Parental YFP cnt,ClC-1 inh
COc1c(C(CC(C)C)OC(C)=O)ccc2c1C(=O)OCc1cc(C)cc(O)c1O2 (stereo not given),-8,100*,i,-5,24%*,i,-1.1,-14
Cc1cc(C)c(C#N)c(SCc2ccccc2C)n1,-7,25*,i,3,i,i,-1,-17
CC(C)(C)NC(=O)C(c1ccc(-c2ccccc2)cc1)N(C[C@H]1CC[C@@H]([C@@H]2CC[C@H](CO)O2)O1)C(=O)c1ccc(C(C)(C)C)cc1 (stereo not given in full),-5,/,/,-20,/,/,/,/
Cn1c(=O)n(CC(=O)N2CCN(c3nnc(-c4ccccc4)c4ccccc34)CC2)c2ccccc21,-1,25*,i,0,i,i,-1,-8
CC(=O)N(CN1C(=O)c2ccccc2C1=O)c1cccc(C)c1,-5,i,i,-2,/,/,/,/
C=C1CCN(C(CC(C)C)C(=O)OC)S(=O)(=O)c2ccccc21 (stereo not given),-7,25*,i,1,i,i,-1.2,-4
CC1CN(S(=O)(=O)c2cccc(C(=O)NCC(c3cccs3)N3CCOCC3)c2)CC(C)O1 (stereo not given),1,/,/,4,/,/,/,/
CCc1c(-c2cccc(OC)c2)ncn1Cc1cccc(-c2ccccc2)c1,/,/,/,1,/,/,/,/
COc1ccc(-c2nc(S(=O)(=O)c3ccccc3)c(NCCCN3CCOCC3)o2)cc1,2,/,i,-3,/,/,/,/
C[C@@H]1CN([C@H](C)CO)C(=O)c2cc(-c3ccc(C(=O)N(C)C)cc3)cnc2O[C@@H]1CN(C)C(=O)c1cccnc1,0,/,/,5,/,/,/,/
CC(=O)Nc1ccc(C(=O)N2CCCC(c3cc(C(=O)NCc4cccnc4)no3)C2)cc1 (stereo not given),/,/,/,-2,/,/,/,/
CC(NC(=S)Nc1ccc(S(=O)(=O)N2CCOCC2)cc1)C1CC2CCC1C2 (stereo not given),0,25*,i,3,i,i,-1.4,-2
CCOC(=O)C1CCN(c2ncnc3c2oc2ccccc23)CC1,-4,100*,i,4,22%*,i,-0.9,-16
O=C(Nc1ccccc1)Nc1scc2c1c(=O)oc1ccccc12,/,i,/,/,i,i,-1.2,-12
CCc1nc(SCc2nnc(-c3ccc(C)cc3)o2)c2c(C)c(C)sc2n1,/,i,/,/,i,i,-1.2,-8
O=C(NC(Cc1ccccc1)c1ccc2c(c1)OCCCO2)c1ccc(F)cc1 (stereo not given),-5,25*,i,-5,i,i,-1,-2
Cc1ccc(-n2nc3c(=O)n(C(C)C(=O)NCCC4=CCCCC4)nc(C)c3c2C)cc1 (stereo not given),0,25*,i,0,i,i,-1.3,-4
Cc1cc(C)c2c(=O)n(CC(=O)NC3CCCC3)sc2n1,3,i,i,-1,/,/,/,/
Clc1ccc(-c2nnc(CSc3nnc(-c4cccs4)n3Cc3ccccc3)o2)cc1,-1,25*,i,-6,42%*,i,-0.99,-22
COc1ccc(C(=O)NNC(=O)c2ccc(F)c(S(=O)(=O)N3CCOCC3)c2)cc1,-2,/,i,2,/,/,/,/
COc1ccc(C2=NCC(CSc3nnc(-c4ccc5c(c4)OCO5)o3)S2)cc1 (stereo not given),-7,100*,i,-5,i,i,-0.98,-8
O=C(NCCc1ccccc1)C(=O)NCC1CCCN1S(=O)(=O)c1ccccc1 (stereo not given),1,i,i,4,/,/,/,/
